Activity calls are given as the source filed them. No cut-off for these calls is given here.
Legend:
[1] = biological target: T1, DNA topoisomerase 1 (Homo sapiens) (UniProt P11387); assay: Inhibition of recombinant human topoisomerase 1 assessed as interacaltion of pBR322 DNA at 50 uM pre-incubated with DNA followed by incubation with enzyme for 30 mins by agarose gel electrophoresis
T1 sequence (whole entry): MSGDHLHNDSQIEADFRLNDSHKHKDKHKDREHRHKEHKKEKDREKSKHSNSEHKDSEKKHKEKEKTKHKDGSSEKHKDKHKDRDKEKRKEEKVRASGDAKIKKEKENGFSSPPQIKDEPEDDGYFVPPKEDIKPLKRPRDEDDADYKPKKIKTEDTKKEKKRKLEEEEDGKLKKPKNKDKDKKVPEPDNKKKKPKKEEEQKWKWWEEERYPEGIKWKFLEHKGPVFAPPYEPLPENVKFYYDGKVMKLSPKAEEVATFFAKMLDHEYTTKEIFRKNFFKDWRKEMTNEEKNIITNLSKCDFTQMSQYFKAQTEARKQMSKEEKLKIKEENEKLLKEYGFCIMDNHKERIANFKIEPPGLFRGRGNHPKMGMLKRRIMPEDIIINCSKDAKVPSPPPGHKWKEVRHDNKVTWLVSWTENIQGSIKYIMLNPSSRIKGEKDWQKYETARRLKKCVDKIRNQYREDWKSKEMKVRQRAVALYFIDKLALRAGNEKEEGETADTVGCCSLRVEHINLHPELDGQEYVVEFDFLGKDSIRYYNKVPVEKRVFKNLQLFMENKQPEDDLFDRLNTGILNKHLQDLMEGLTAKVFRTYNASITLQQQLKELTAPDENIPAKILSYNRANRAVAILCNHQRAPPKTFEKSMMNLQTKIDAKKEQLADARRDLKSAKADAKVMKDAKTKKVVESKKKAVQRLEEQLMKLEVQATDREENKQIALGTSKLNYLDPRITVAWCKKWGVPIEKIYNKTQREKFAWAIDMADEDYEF
Summary of the method: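 Supercoiled pBR322 first relaxed with Topo I in 50 mM Tris-HCl pH 7.5, 50 mM KCl, 10 mM MgCl2, 0.5 mM DTT, 0.1 mM EDTA, 30 μg/ml BSA. 0.1 μg relaxed DNA preincubated with compound 10 min at room temperature, then Topo I (1 unit) added for 30 min at 37 °C; phenol-chloroform extracted, SDS/EDTA stop, 1% agarose 1 h at 90 V; ethidium bromide as intercalator reference.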

[2] = Antiproliferative activity against human MDA-MB-201 cells after 48 hrs by MTT assay; format: functional, cell-based
Summary of the method: (§1)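 Cells seeded at 5000 per well and left overnight, then exposed to increasing concentrations (0-50 μM) for 48 h. […] HL-60/MX2 is a mitoxantrone-selected HL-60 derivative with reduced Topo IIα/β.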

[3] = tested on: Raji; assay: Antiproliferative activity against human Raji cells after 48 hrs by MTT assay; format: functional, cell-based; summary of the method: as §1
[4] = Antiproliferative activity against human HL60 cells after 48 hrs by MTT assay; format: functional, cell-based; conditions: HL-60, 48 h; summary of the method: as §1
[5] = tested on: HEK293; assay: Cytotoxicity against HEK293 cells after 48 hrs by MTT assay; format: cell-based; conditions: Homo sapiens, HEK293, 48 h
[6] = tested on: HL-60; assay: Induction of apoptosis in human HL60 cells assessed as viable cells at 0.5 uM after 12 hrs by annexin V-FITC/propidium iodide staining-based flow cytometric analysis (reference value: 99.12 to 99.33%); format: functional; conditions: HL-60, 12 h, read-out: Activity
Summary of the method: (§2)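 HL-60 cells at 5.0 × 10^5 cells/ml treated for 12 h (0.5–2 μM) or 24 h (0.25–1 μM), washed twice in cold PBS, resuspended in binding buffer, stained with annexin V-FITC and propidium iodide for 15 min in the dark, analysed by flow cytometry within 1 h; quadrants define live, early and late apoptotic cells. Three repeats.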

[7] = tested on: HL-60; assay: Induction of apoptosis in human HL60 cells assessed as early apoptotic cells at 0.5 uM after 12 hrs by annexin V-FITC/propidium iodide staining-based flow cytometric analysis (reference value: 0.38 to 0.55%); format: functional; summary of the method: as §2
[8] = tested on: HL-60; assay: Induction of apoptosis in human HL60 cells assessed as dead cells at 1 uM after 12 hrs by annexin V-FITC/propidium iodide staining-based flow cytometric analysis (reference value: 0.12 to 0.15%); format: functional
[9] = tested on: HL-60; assay: Induction of apoptosis in human HL60 cells assessed as viable cells at 1 uM after 12 hrs by annexin V-FITC/propidium iodide staining-based flow cytometric analysis (reference value: 99.12 to 99.33%); format: functional; conditions: HL-60, 12 h, read-out: Activity; summary of the method: as §2
[10] = tested on: HL-60; assay: Induction of apoptosis in human HL60 cells assessed as late apoptotic cells at 2 uM after 12 hrs by annexin V-FITC/propidium iodide staining-based flow cytometric analysis (reference value: 0.17 to 0.18%); format: functional; summary of the method: as §2
[11] = tested on: HL-60; assay: Induction of apoptosis in human HL60 cells assessed as viable cells at 2 uM after 12 hrs by annexin V-FITC/propidium iodide staining-based flow cytometric analysis (reference value: 99.12 to 99.33%); format: functional; conditions: HL-60, 12 h, read-out: Activity; summary of the method: as §2
[12] = tested on: HL-60; assay: Induction of apoptosis in human HL60 cells assessed as early apoptotic cells at 2 uM after 12 hrs by annexin V-FITC/propidium iodide staining-based flow cytometric analysis (reference value: 0.38 to 0.55%); format: functional; summary of the method: as §2
[13] = tested on: HL-60; assay: Induction of apoptosis in human HL60 cells assessed as late apoptotic cells at 0.25 uM after 24 hrs by annexin V-FITC/propidium iodide staining-based flow cytometric analysis (reference value: 1.64%); format: functional; summary of the method: as §2
[14] = tested on: HL-60; assay: Induction of apoptosis in human HL60 cells assessed as viable cells at 0.25 uM after 24 hrs by annexin V-FITC/propidium iodide staining-based flow cytometric analysis (reference value: 97.75%); format: functional; conditions: HL-60, 24 h, read-out: Activity; summary of the method: as §2
[15] = tested on: HL-60; assay: Induction of apoptosis in human HL60 cells assessed as dead cells at 0.5 uM after 24 hrs by annexin V-FITC/propidium iodide staining-based flow cytometric analysis (reference value: 0.12%); format: functional
[16] = tested on: HL-60; assay: Induction of apoptosis in human HL60 cells assessed as early apoptotic cells at 0.5 uM after 24 hrs by annexin V-FITC/propidium iodide staining-based flow cytometric analysis (reference value: 0.5%); format: functional; summary of the method: as §2
[17] = tested on: HL-60; assay: Induction of apoptosis in human HL60 cells assessed as viable cells at 1 uM after 24 hrs by annexin V-FITC/propidium iodide staining-based flow cytometric analysis (reference value: 97.75%); format: functional; conditions: HL-60, 24 h, read-out: Activity; summary of the method: as §2
[18] = tested on: HL-60; assay: Induction of apoptosis in human HL60 cells assessed as early apoptotic cells at 1 uM after 24 hrs by annexin V-FITC/propidium iodide staining-based flow cytometric analysis (reference value: 0.5%); format: functional; summary of the method: as §2
[19] = biological target: DNA topoisomerase 2-alpha (Homo sapiens, UniProt P11388); assay: Inhibition of purified human topoisomerase 2 catalytic activity using supercoiled pBR322 DNA as substrate assessed as inhibition of etoposide-induced linear DNA formation at 20 uM pre-incubated before etoposide addition by agarose gel electrophoresis
Summary of the method: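 Human Topo II (6 units) with 0.1 μg supercoiled pBR322 in 50 mM Tris-HCl pH 8.0, 150 mM NaCl, 10 mM MgCl2, 2 mM ATP, 0.5 mM DTT, 30 μg/ml BSA; compounds at 20 μM, etoposide 100 μM. After 6 min at 37 °C, complexes trapped with SDS then EDTA, proteinase K 30 min at 45 °C, heated 72 °C 2 min, run on 1% agarose; linear DNA scored. Antagonism tested by compound pretreatment before etoposide.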

Chain of DNA topoisomerase 2-alpha (P11388 whole entry): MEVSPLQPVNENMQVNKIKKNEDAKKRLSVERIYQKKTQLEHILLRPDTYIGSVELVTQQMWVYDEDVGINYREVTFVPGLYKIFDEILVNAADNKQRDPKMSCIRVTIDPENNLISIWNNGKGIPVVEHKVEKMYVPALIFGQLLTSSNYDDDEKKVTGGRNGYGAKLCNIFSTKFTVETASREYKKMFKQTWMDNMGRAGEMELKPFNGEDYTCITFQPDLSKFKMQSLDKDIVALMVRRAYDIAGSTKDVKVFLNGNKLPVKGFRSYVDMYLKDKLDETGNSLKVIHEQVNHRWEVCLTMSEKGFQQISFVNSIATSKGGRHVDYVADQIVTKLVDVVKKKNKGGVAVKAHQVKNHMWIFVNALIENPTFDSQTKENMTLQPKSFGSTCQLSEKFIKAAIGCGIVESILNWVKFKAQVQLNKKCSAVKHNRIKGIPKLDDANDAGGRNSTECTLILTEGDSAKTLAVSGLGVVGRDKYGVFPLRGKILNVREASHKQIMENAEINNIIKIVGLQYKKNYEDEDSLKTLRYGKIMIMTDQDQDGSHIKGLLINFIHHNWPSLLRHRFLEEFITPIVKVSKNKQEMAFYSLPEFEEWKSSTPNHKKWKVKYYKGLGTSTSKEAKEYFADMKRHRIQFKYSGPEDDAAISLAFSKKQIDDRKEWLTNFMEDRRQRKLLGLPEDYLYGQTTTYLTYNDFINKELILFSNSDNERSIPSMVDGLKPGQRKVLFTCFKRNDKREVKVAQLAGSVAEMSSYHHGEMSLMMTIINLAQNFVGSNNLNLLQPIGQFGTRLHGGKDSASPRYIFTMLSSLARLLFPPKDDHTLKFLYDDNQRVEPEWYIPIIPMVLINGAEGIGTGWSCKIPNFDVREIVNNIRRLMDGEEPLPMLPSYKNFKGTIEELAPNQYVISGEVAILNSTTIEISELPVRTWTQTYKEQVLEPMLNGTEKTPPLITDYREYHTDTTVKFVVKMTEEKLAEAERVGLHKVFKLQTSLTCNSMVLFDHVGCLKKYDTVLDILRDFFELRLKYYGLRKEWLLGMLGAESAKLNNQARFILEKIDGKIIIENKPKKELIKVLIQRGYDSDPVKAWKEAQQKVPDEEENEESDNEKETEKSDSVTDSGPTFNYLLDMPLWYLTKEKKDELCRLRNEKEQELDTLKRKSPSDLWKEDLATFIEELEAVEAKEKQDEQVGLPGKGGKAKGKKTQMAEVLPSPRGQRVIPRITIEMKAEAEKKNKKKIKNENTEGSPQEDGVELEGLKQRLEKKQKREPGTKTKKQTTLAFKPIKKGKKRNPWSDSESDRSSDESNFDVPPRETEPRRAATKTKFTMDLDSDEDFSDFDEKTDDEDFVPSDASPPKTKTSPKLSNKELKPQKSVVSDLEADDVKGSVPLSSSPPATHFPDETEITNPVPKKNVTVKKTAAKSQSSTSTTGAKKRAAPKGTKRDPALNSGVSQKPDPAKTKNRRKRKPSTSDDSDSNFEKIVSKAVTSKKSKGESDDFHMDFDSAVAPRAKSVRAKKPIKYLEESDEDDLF

| SMILES | inhibition [1] | IC50 [2] [µM] | IC50 [3] [µM] | IC50 [4] [µM] | IC50 [5] [µM] | viability at 0.5 µM [6] [%] | Activity [7] [%] | Activity [8] [%] | viability at 1 µM [9] [%] | Activity [10] [%] | viability at 2 µM [11] [%] | Activity [12] [%] | Activity [13] [%] | viability at 0.25 µM [14] [%] | Activity [15] [%] | Activity [16] [%] | viability at 1 µM [17] [%] | Activity [18] [%] | inhibition [19] |
| --- | --- | --- | --- | --- | --- | --- | --- | --- | --- | --- | --- | --- | --- | --- | --- | --- | --- | --- | --- |
| CCN(CC)CCCCn1c(N)c(-c2nc3ccccc3[nH]2)c2nc(C#N)c(C#N)nc21 | inactive | 0.64 | 2.64 | 0.46 | 5.37 | 99.3 | 0.35 | 0.25 | 97.2 | 46.73 | 45.3 | 6.62 | 0.41 | 99.2 | 0.43 | 3.24 | 32.9 | 9.38 | Active |
| CN(C)CCCCn1c(N)c(-c2nc3ccccc3[nH]2)c2nc(C#N)c(C#N)nc21 | inactive | 0.53 | 2.56 | 0.43 | 4.16 | 99.3 | 0.46 | 0.11 | 98.7 | 64.15 | 28.1 | 5.8 | 0.42 | 99 | 2.28 | 4.45 | 0.65 | 0.53 | Active |

— ChEMBL document CHEMBL3758120, “Synthesis and Mechanism Studies of 1,3-Benzoazolyl Substituted Pyrrolo[2,3-b]pyrazine Derivatives as Nonintercalative Topoisomerase II Catalytic Inhibitors” (J Med Chem, 2016)
